# Measured values from ChEMBL document CHEMBL1159115, “Piperidine-derived gamma-secretase modulators” (Bioorg Med Chem Lett, 2010).
# Assays:
# [1] = Volume of distribution at steady state in mouse at 3 mg/kg, iv and 10 mg/kg, po; format: ADME, organism-based; settings: in vivo, read-out: Vdss
# Summary of the method: (§1)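 Mouse PK: single iv dose of 3 mg/kg and oral dose of 10 mg/kg; data are the mean from three animals.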
# [2] = Drug level in mouse blood at 5 mg/kg, po after 2 hrs; format: ADME, organism-based; parameters: dose 5 mg/kg, route oral; settings: read-out: Drug uptake
# Summary of the method: (§2)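 Mice dosed orally at 5 mg/kg in 1% (w/v) aqueous methylcellulose. Blood and brain sampled 2 h post-dose; brain:blood ratio derived from these levels; mean of three mice.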
# Gamma-secretase [3] = assay: Inhibition of gamma-secretase in human SHSY5Y cells expressing human recombinant APP assessed as amyloid beta42 formation by ELISA; format: cell-based; settings: sh-sy5y; in the assay text read “amyloid beta40 formation” for “amyloid beta42 formation”
# Summary of the method: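 SH-SY5Y cells overexpressing human APP Swedish variant were incubated with compound for 48 h. Secreted Aβ42 and Aβ40 were measured by immunoassay (MSD electrochemiluminescence or AlphaLISA).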
# [4] = Oral bioavailability in dog at 1 mg/kg; format: ADME, organism-based, Canis lupus familiaris; settings: in vivo
# Summary of the method: (§3)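 Dog PK: iv and oral doses each 1 mg/kg; data from a single animal. Oral bioavailability was measured with the sodium salt in 1% methylcellulose vehicle.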
# Gamma-secretase [5] = assay: Inhibition of gamma-secretase in human SHSY5Y cells expressing human recombinant APP assessed as decrease in total Abeta level after 24 hrs by DELFIA; format: cell-based; settings: sh-sy5y
# [6] = target: T1, Gamma-secretase (Homo sapiens) (UniProt Q96BI3+Q9NZ42+Q8WW43+P49768+Q92542+P49810); assay: (§4) Inhibition of gamma-secretase in human SHSY5Y cells expressing human recombinant APP assessed as increase in Abeta38 level after 24 hrs by DELFIA; format: cell-based; settings: SH-SY5Y
# Gamma-secretase [7] = assay: as §4; format: cell-based; settings: sh-sy5y
# [8] = Clearance in dog blood at 1 mg/kg, iv and 1 mg/kg, po; format: ADME, organism-based, Canis lupus familiaris; summary of the method: as §3
# [9] = Drug level in mouse brain at 5 mg/kg, po after 2 hrs; format: ADME, organism-based; parameters: dose 5 mg/kg, route oral; settings: read-out: Drug uptake; summary of the method: as §2
# [10] = Half life in mouse at 3 mg/kg, iv and 10 mg/kg, po; format: ADME, organism-based; settings: in vivo; summary of the method: as §1
# [11] = Clearance in rat blood at 1 mg/kg, iv and 3 mg/kg, po; format: ADME, organism-based
# Summary of the method: (§5)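 Rat PK: iv 1 mg/kg paired with oral 3 mg/kg or 2 mg/kg; values are the mean from three animals. Oral bioavailability was measured with the sodium salt in 1% methylcellulose vehicle.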
# [12] = Volume of distribution at steady state in rat at 1 mg/kg, iv and 3 mg/kg, po; format: ADME, organism-based; settings: in vivo, read-out: Vdss; summary of the method: as §5
# [13] = Clearance in mouse blood at 3 mg/kg, iv and 10 mg/kg, po; format: ADME, organism-based; summary of the method: as §1
# [14] = Oral bioavailability in rat at 3 mg/kg; format: ADME, organism-based; settings: in vivo; summary of the method: as §5
# SH-SY5Y = assay: Cytotoxicity against human SH-SY5Y cells after 24 hrs by WST1 assay; format: cell-based
# [15] = Half life in rat at 1 mg/kg, iv and 3 mg/kg, po; format: ADME, organism-based; settings: in vivo; summary of the method: as §5
# [16] = Half life in dog at 1 mg/kg, iv and 1 mg/kg, po; format: ADME, organism-based, Canis lupus familiaris; settings: in vivo; summary of the method: as §3
# [17] = Oral bioavailability in mouse at 10 mg/kg; format: ADME, organism-based; settings: in vivo; summary of the method: as §1
# [18] = Inhibition of gamma-secretase expressed in african green monkey CV1 cells coexpressing Gal4 DNA-binding/transactivation domain assessed as inhibition of notch processing by luciferase reporter assay; format: cell-based; settings: CV-1
# [19] = target: T1, Gamma-secretase (Homo sapiens); assay: (§6) Inhibition of gamma-secretase in human SHSY5Y cells expressing human recombinant APP assessed as decrease in Abeta42 level after 24 hrs by DELFIA; format: cell-based; settings: SH-SY5Y
# Gamma-secretase [20] = assay: as §6; format: cell-based; settings: sh-sy5y
# [21] = Volume of distribution at steady state in dog at 1 mg/kg, iv and 1 mg/kg, po; format: ADME, organism-based, Canis lupus familiaris; settings: in vivo, read-out: Vdss; summary of the method: as §3
# Gamma-secretase [22] = assay: Inhibition of gamma-secretase in human SHSY5Y cells expressing human recombinant APP assessed as effect on Abeta40 level after 24 hrs by DELFIA; format: cell-based; settings: sh-sy5y
# Gamma-secretase [23] = assay: Inhibition of gamma-secretase in human SHSY5Y cells expressing human recombinant APP assessed as amyloid beta40 formation by ELISA; format: cell-based; settings: sh-sy5y; in the assay text read “amyloid beta42 formation” for “amyloid beta40 formation”
# Summary of the method: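 SH-SY5Y cells overexpressing human APP Swedish variant exposed to compound for 48 h; Aβ40 (and Aβ42) in the cell medium quantified by ELISA, either Meso Scale Discovery or AlphaLISA format. Compounds also cross-screened for inhibition of Notch processing.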
# CV-1 = assay: Inhibition of gamma-secretase expressed in african green monkey CV1 cells coexpressing Gal4 DNA-binding/transactivation domain assessed as inhibition of notch processing by luciferase reporter assay at 20 uM; format: cell-based
smiles,measurement,setting,value
CC(C)CC[C@H](c1ccc(C(F)(F)F)nc1)N1CC[C@@H](CC(=O)[O-])C[C@H]1c1ccc(C(F)(F)F)cc1.[Na+],Vd,[1],1.4 L/kg
same,concentration at 2 h,[2],5.6 µM
same,pIC50,Gamma-secretase [3],5.2
same,bioavailability,[4],72%
same,pIC50,Gamma-secretase [5],4
same,Activity,[6],Dose-dependent effect
same,pEC50,Gamma-secretase [7],6.3
same,clearance,[8],3 mL/min/kg
same,concentration at 2 h,[9],4.2 µM
same,half-life,[10],4.3 h
same,clearance,[11],4 mL/min/kg
same,Vd,[12],2.3 L/kg
same,clearance,[13],4 mL/min/kg
same,bioavailability,[14],> 100%
same,IC50,SH-SY5Y,100 µM
same,half-life,[15],6.6 h
same,half-life,[16],5.2 h
same,bioavailability,[17],> 100%
same,IC50,[18],> 20 µM
same,Activity,[19],Dose-dependent effect
same,pIC50,Gamma-secretase [20],6
same,Vd,[21],1.1 L/kg
same,pIC50,Gamma-secretase [22],4.4
same,pIC50,Gamma-secretase [23],6.5
same,inhibition,CV-1,24%
